Assay results published in ChEMBL document CHEMBL4219238, “Design, synthesis, molecular modelling and in vitro cytotoxicity analysis of novel carbamate derivatives as inhibitors of Monoacylglycerol lipase” (Bioorg Med Chem, 2018).
The source made the active and inactive calls. The rule behind the calls is not given here.

Experiments:
Monoglyceride lipase [1] = target: T1, Monoglyceride lipase (Mus musculus, UniProt O35678); assay: Inhibition of MAGL in mouse B16-F10 cells using 7-HRA as substrate preincubated for 60 mins followed by substrate addition measured every 2.5 mins for 2 hrs by fluorescence assay; type: cell-based
T1 sequence (O35678 whole entry): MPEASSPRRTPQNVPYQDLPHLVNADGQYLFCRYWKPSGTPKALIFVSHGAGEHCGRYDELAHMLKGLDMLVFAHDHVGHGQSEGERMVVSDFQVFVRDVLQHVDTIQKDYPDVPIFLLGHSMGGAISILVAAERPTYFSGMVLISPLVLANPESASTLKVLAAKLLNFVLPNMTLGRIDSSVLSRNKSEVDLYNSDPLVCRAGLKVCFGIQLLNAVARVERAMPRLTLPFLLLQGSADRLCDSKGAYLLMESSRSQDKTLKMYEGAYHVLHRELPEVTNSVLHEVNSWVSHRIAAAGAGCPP

B16-F10 [2] = assay: Antiproliferative activity against mouse B16F10 cells at 10 uM after 48 hrs by Cyto Tracker red dye based flow cytometry; type: functional, cell-based
Method in brief: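 B16-F10 cells (Iscove's medium, 10% heat-inactivated FBS, 37 °C, 5% CO2) exposed to compound or DMSO for 48 h, stained with CytoTrack Red 628/643 and analysed by flow cytometry. Proliferation index (average number of cells that an initial cell became) expressed as fold change over DMSO control; n = 3; one-way ANOVA with Tukey post-test.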

Monoglyceride lipase [3] = target: T2, Monoglyceride lipase (Homo sapiens, UniProt Q99685); assay: Inhibition of recombinant human MAGL using 7-HRA as substrate preincubated for 60 mins followed by substrate addition by fluorescence assay
T2 sequence (Q99685 whole entry): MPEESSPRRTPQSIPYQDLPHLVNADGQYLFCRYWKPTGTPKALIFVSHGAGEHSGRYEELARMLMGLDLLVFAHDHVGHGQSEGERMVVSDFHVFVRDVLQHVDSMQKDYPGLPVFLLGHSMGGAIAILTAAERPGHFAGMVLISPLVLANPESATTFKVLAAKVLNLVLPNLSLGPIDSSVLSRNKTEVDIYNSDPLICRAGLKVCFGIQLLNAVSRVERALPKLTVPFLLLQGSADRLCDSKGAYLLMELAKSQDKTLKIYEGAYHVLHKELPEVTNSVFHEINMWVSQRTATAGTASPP

MCF7 [4] = assay: Induction of apoptosis in human MCF7 cells at 20 uM after 48 hrs by Annexin V-FITC/propidium iodide staining based flow cytometry; type: functional, cell-based
Method in brief: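 MCF7 cells grown in 50% DMEM high glucose / 50% Ham's F-12 with 10% heat-inactivated FBS at 37 °C, 5% CO2, then exposed 48 h to compound or DMSO vehicle. Cells stained with annexin V plus 5 µg/ml PI in HEPES/NaCl/CaCl2 binding buffer. Flow cytometry on 10,000 cells per sample. Apoptotic = AnnV+/PI− plus AnnV+/PI+. n=3, mean ± S.E.M.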

[5] = target: T3, Monoglyceride lipase (Homo sapiens) (UniProt Q99685); assay: Inhibition of MAGL in human MCF7 cells at 10 uM using 7-HRA as substrate preincubated for 6 hrs followed by substrate addition by fluorescence assay; type: cell-based
T3 sequence (whole entry): T2 sequence (Q99685 whole entry)
Method in brief: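 MCF7 cells cultured 6 h with 10 μM compound or DMSO, then lysed; MAGL activity measured on total cell lysate using the 7-HRA fluorogenic assay.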

[6] = target: T4, Monoglyceride lipase (Mus musculus) (UniProt O35678); assay: Inhibition of MAGL in mouse B16-F10 intact cells at 10 uM using 7-HRA as substrate preincubated for 6 hrs followed by substrate addition by fluorescence assay; type: cell-based
T4 sequence (whole entry): T1 sequence (O35678 whole entry)
Method in brief: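 Intact B16-F10 cells cultured 6 h with compound or DMSO, homogenised 30 min at 4 °C in lysis buffer and spun 1,500 × g 5 min. 1 μg lysate assayed with 10 μM 7-HRA (ex 571/em 588 nm); 5-min values reported; mean ± SEM, n = 3.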

B16-F10 [7] = assay: Induction of apoptosis in mouse B16F10 cells assessed as late apoptotic cells at 10 uM after 48 hrs by Annexin V-FITC/propidium iodide staining based flow cytometry (reference value: 7.39%); type: functional
[8] = target: T5, Fatty-acid amide hydrolase 1 (Homo sapiens) (UniProt O00519); assay: Inhibition of human FAAH at 10 uM using AAMCA as substrate preincubated for 1 hr followed by substrate addition measured after 30 mins by fluorescence assay relative to control
T5 sequence (whole entry): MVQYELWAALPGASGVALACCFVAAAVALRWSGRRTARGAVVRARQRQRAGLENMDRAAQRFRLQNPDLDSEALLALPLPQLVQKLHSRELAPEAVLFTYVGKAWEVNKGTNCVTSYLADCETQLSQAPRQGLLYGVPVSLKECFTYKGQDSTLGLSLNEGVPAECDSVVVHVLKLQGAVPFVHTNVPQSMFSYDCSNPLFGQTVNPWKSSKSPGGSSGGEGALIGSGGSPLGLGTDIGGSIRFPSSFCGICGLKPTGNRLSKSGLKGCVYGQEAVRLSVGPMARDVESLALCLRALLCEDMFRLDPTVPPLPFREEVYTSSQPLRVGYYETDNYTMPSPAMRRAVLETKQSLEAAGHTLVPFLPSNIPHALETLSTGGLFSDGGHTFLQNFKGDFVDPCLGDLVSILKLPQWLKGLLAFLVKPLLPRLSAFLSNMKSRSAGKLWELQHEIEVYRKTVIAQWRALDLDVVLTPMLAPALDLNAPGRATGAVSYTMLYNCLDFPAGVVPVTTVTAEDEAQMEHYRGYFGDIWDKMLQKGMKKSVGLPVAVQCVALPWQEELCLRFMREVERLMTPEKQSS
Method in brief: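 Recombinant human FAAH (C-terminal His-tagged, Sf21), 1 U/well, in 50 mM Tris-HCl, 1 mM EDTA, pH 9, preincubated 1 h at room temperature with 10 μM compound (final). AAMCA added to 20 μM final; fluorescence (ex 360/em 460 nm) read every 3 min for 30 min. Rate by linear regression, no-enzyme background subtracted, normalised to no-inhibitor control.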

B16-F10 [9] = assay: Induction of apoptosis in mouse B16F10 cells assessed as early apoptotic cells at 10 uM after 48 hrs by Annexin V-FITC/propidium iodide staining based flow cytometry (reference value: 1.75%); type: functional
B16-F10 [10] = assay: Induction of apoptosis in mouse B16F10 cells assessed as live cells at 10 uM after 48 hrs by Annexin V-FITC/propidium iodide staining based flow cytometry (reference value: 88.04%); type: functional
B16-F10 [11] = assay: Induction of apoptosis in mouse B16F10 cells assessed as necrotic cells at 10 uM after 48 hrs by Annexin V-FITC/propidium iodide staining based flow cytometry (reference value: 2.62%); type: functional
[12] = target: T3, Monoglyceride lipase (Homo sapiens); assay: Inhibition of recombinant human MAGL assessed as residual activity at 10 uM using 7-HRA as substrate preincubated for 60 mins followed by substrate addition by fluorescence assay relative to control
Method in brief: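 Recombinant human MAGL (C-terminal His-tagged, E. coli), 25 ng/well, in 50 mM Tris-HCl pH 7.4, 1 mM EDTA, 10% DMSO final. Preincubated with inhibitor or DMSO 60 min at room temperature, then 5 μM 7-HRA (final) added. Resorufin fluorescence (ex 571/em 588 nm) converted via calibration curve. Rates from linear regression, no-enzyme background subtracted, normalised to no-inhibitor control. IC50 taken at 30 min by variable-slope sigmoid fit.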

MCF7 [13] = assay: Induction of apoptosis in human MCF7 cells at 10 nM after 48 hrs by Annexin V-FITC/propidium iodide staining based flow cytometry; type: functional, cell-based
MCF7 [14] = assay: Induction of apoptosis in human MCF7 cells at 10 uM after 48 hrs by Annexin V-FITC/propidium iodide staining based flow cytometry; type: functional, cell-based
Method in brief: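 HEK293T (DMEM with 10% FBS) or MCF7 (DMEM/Ham's F-12 1:1, 10% FBS) cells treated 48 h with 10 μM compound or DMSO. Staining with Alexa Fluor 488 annexin V plus 5 μg/ml PI in HEPES/NaCl/CaCl2 binding buffer; 10,000 cells per sample read by flow cytometry; n = 3, mean ± S.E.M.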

Monoglyceride lipase [15] = target: T1, Monoglyceride lipase; assay: […] of MAGL in mouse B16-F10 cells using 7-HRA as substrate preincubated for 60 mins followed by substrate addition measured every 2.5 mins for 2 hrs by fluorescence assay; type: cell-based

## O=C(Nc1cccc(-c2ccccc2)c1)OCc1ccccc1
Monoglyceride lipase [1]; read-out: IC50
  IC50: 16.5 µM
B16-F10 [2]
  Activity: inactive
Monoglyceride lipase [3]; read-out: IC50
  IC50: 11.1 µM

## O=C(Nc1cccc(-c2ccc(C(F)(F)F)cc2)c1)OCC1CCCCC1
Monoglyceride lipase [1]; read-out: IC50
  IC50: 17.4 µM
B16-F10 [2]
  Activity: inactive

## O=C(Nc1cccc(-c2ccccc2)c1)OCc1ccco1
Monoglyceride lipase [1]; b16-f10
  IC50: Nd(Insoluble)
Monoglyceride lipase [3]
  IC50: Nd(Insoluble)

## O=C(Nc1cccc(-c2ccc(F)cc2)c1)OCc1ccccc1
Monoglyceride lipase [1]; read-out: IC50
  IC50: 15.6 µM
B16-F10 [2]
  Activity: inactive

## O=C(Oc1ccc([N+](=O)[O-])cc1)N1CCC(C(O)(c2ccc3c(c2)OCO3)c2ccc3c(c2)OCO3)CC1
MCF7 [4]
  Activity: Active

## O=C(Nc1cccc(-c2ccc(C(F)(F)F)cc2)c1)OCc1ccccc1
[5]
  inhibition: Active
Monoglyceride lipase [1]; read-out: IC50
  IC50: 9.41 µM
[6]
  inhibition: Active
B16-F10 [2]
  Activity: Active
B16-F10 [7]
  Activity: 22.65%
[8]
  inhibition: 15%
B16-F10 [9]
  Activity: 9.89%
B16-F10 [10]
  Activity: 64.51%
B16-F10 [11]
  Activity: 2.96%
[12]
  Activity: 82%
Monoglyceride lipase [3]; read-out: IC50
  IC50: 4.5 µM

## O=C(Nc1cccc(-c2ccccc2)c1)OCCc1ccccc1
Monoglyceride lipase [1]; read-out: IC50
  IC50: 17.1 µM
B16-F10 [2]
  Activity: inactive

## COc1ccc(-c2ccc(-c3cn(C(=O)N4CCCCC4c4ccccc4)nn3)cc2)cc1 (configuration not stated)
MCF7 [13]
  Activity: inactive

## O=C(Nc1cccc(-c2ccc(F)cc2)c1)OCC1CCCCC1
Monoglyceride lipase [1]; read-out: IC50
  IC50: 26.7 µM
B16-F10 [2]
  Activity: inactive

## CCCCCCCC/C=C\CCCCCCCC(=O)NCC
MCF7 [14]
  Activity: inactive
[8]
  inhibition: 99%

## O=C(Nc1cccc(-c2ccccc2)c1)OC1CCCCC1
Monoglyceride lipase [1]; read-out: IC50
  IC50: 19.8 µM
B16-F10 [2]
  Activity: inactive
B16-F10 [7]
  Activity: 13.54%
B16-F10 [9]
  Activity: 1.43%
B16-F10 [10]
  Activity: 79.55%
B16-F10 [11]
  Activity: 5.48%
[12]
  Activity: 66%
Monoglyceride lipase [3]; read-out: IC50
  IC50: 9.1 µM

## O=C(Nc1cccc(-c2ccccc2)c1)Nc1cccc(-c2ccccc2)c1
Monoglyceride lipase [15]
  EC50: 5.76 µM
